Consider 16 molecules from ChEMBL document CHEMBL2412993, “Antiprotozoal activity of bicyclic diamines with a N-methylpiperazinyl group at the bridgehead atom” (Bioorg Med Chem, 2013).

For one series, the system named is Plasmodium falciparum. Kind of series: Antiprotozoal activity against chloroquine- and pyrimethamine-resistant Plasmodium falciparum K1 after 48 hrs by [3H]-hypoxanthine incorporation assay. The class given is functional, organism-based. In outline: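 Infected human red cells in RPMI 1640 with 5% Albumax, exposed to serial dilutions from 5 to 0.078 µg/mL for 48 h at 37 °C under reduced oxygen. [3H]-hypoxanthine (0.5 µCi/well) added, then a further 24 h. Cells harvested onto filters and scintillation counted as % of untreated control. IC50 taken from sigmoidal curves; duplicate, repeated once.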

A short description of series [1]: Selectivity index, ratio of IC50 for rat L6 cells to IC50 for chloroquine- and pyrimethamine-resistant Plasmodium falciparum K1. Conditions: L6 cells versus Plasmodium falciparum K1, read-out: Ratio IC50. In kind it is toxicity, cell-based. In outline: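 The L-6 IC50 comes from the 72 h Alamar Blue assay on rat myoblasts (MEM, 15% horse serum, 90–0.123 µg/mL). The K1 IC50 comes from [3H]-hypoxanthine uptake by infected human red cells: 48 h exposure to 5–0.078 µg/mL, then 24 h with label. SI is L-6 IC50 over K1 IC50.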

Series [2] has as its system Trypanosoma brucei rhodesiense. Kind of series: Antiprotozoal activity against bloodstream form of Trypanosoma brucei rhodesiense STIB 900 after 72 hrs by microplate fluorometry. In kind it is functional, organism-based. Conditions: STIB 900, 72 h. In outline:
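Bloodstream forms (10⁴/well) in MEM with 2-mercaptoethanol and 15% heat-inactivated horse serum, serial dilutions 90 to 0.123 µg/mL, 72 h at 37 °C under 5% CO₂. Alamar Blue added for a further 2–4 h. Fluorescence read at ex 536 / em 588 nm and expressed as percent of control. Melarsoprol standard.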

A further series has as its system L6. Kind of series: Cytotoxicity against rat L6 cells after 72 hrs by microplate fluorometry. Conditions: L6, 72 h. The class given is cell-based. Put shortly:
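Rat skeletal myoblasts (L-6) run in the same Alamar Blue microplate format: MEM with 2-mercaptoethanol and 15% heat-inactivated horse serum, dilutions 90 to 0.123 µg/mL, 72 h at 37 °C in 5% CO₂. Alamar Blue for a further 2–4 h, fluorescence at ex 536 / em 588 nm as percent of control. Mefloquine standard.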

The nature of series [3]: Selectivity index, ratio of IC50 for rat L6 cells to IC50 for bloodstream form of Trypanosoma brucei rhodesiense STIB 900. The class given is toxicity, cell-based. Conditions: read-out: Ratio IC50. In outline:
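Medium was MEM with 2-mercaptoethanol and 15% heat-inactivated horse serum, dilutions 90 to 0.123 µg/mL. Wells held 10^4 STIB 900 bloodstream forms or rat L-6 myoblasts. Dye was added for a further 2–4 h, then fluorescence read (ex 536/em 588 nm) as % of control. SI is L-6 IC50 over parasite IC50.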

The subject of series [4] is Plasmodium berghei. Nature of the series: Antiprotozoal activity against bloodstream form of Plasmodium berghei ANKA infected in NMRI mouse assessed as mean survival time at 50 mg/kg, ip qd for administered starting 4 h post-infection for 4 consecutive days (reference value: 6 to 7 days). Conditions: route intraperitoneal.
For series [5], the system named is Plasmodium berghei. Nature of the series: Antiprotozoal activity against Plasmodium berghei ANKA infected in NMRI mouse assessed as reduction in parasitemia at 50 mg/kg, ip qd for administered starting 4 h post-infection for 4 consecutive days. Further details: scale not given: the % may be the effect or the level left. Conditions: route intraperitoneal.
In series [6] the test system is Trypanosoma brucei rhodesiense. Kind of series: Antiprotozoal activity against bloodstream form of Trypanosoma brucei rhodesiense STIB 900 infected in NMRI mouse assessed as reduction in parasitemia at 50 mg/kg, ip qd for administered 3 days post-inoculation for 4 consecutive days. Also on record: dose 50 mg/kg. The class given is functional, organism-based.

Activity calls are given as the source filed them. The calls are words filed in the database; no cut-off is given here.

On to `C[C@@H]1CC[C@H]2[C@@H](C)C(=O)O[C@@H]3O[C@@]4(C)CC[C@@H]1[C@]32OO4` [ARTEMISININ], for which the IC50 in the series with Plasmodium falciparum was 6.4 nM. Moreover, the selectivity ratio in series [1] was 70.4.
Turning to `CN1CCN(C23CC(NC(=O)CCN4CCCCC4)C(C(c4ccccc4)C2)C(c2ccccc2)C3)CC1` (racemic), the IC50 came to 1270 nM in series [2], 230 nM with Plasmodium falciparum and 15400 nM in the series with L6. Also, the selectivity ratio in series [3] came out at 12.1; in series [1], 66.7.
Turning to `CCN(CC)CCC(=O)NC1CC2(N3CCN(C)CC3)CC(c3ccccc3)C1C(c1ccccc1)C2` (racemic), the figures for the IC50 (in series [2]; with Plasmodium falciparum; in the series with L6) were 2290 nM, 670 nM and 35900 nM, respectively. Also, the figures for the selectivity ratio in series [3] and in series [1] were 15.7 and 53.6, respectively.
`CCN(CC)CCCC(C)Nc1ccnc2cc(Cl)ccc12` (centres undefined) [CHLOROQUINE]: the Time in the series on Plasmodium berghei [4] was 20 days. The Activity in the series on Plasmodium berghei [5] is given as 99.6%.
Regarding `CN1CCN(C23CCN(CCCN4CCCC4)C(C(c4ccccc4)C2)C(c2ccccc2)C3)CC1` (racemic), the IC50 in series [2] was found to be 2590 nM; in the series with Plasmodium falciparum, 60 nM; in the series with L6 it was 43500 nM. Besides, the selectivity ratio in series [3] came to 16.8; in series [1] it was 726. Moreover, the Time in the series on Plasmodium berghei [4] is 4 days. The Activity in the series with Plasmodium berghei [5] was determined as 0%.
As to `CCN(CC)CC(=O)NC1CC2(N3CCN(C)CC3)CC(c3ccccc3)C1C(c1ccccc1)C2` (racemic), the IC50 came to 670 nM in series [2], 370 nM in the series with Plasmodium falciparum and 26400 nM with L6. The selectivity ratio in series [3] amounted to 39.4; in series [1], 71.3.
With `CCN(CC)CCCN1CCC2(N3CCN(C)CC3)CC(c3ccccc3)C1C(c1ccccc1)C2` (racemic), the half-inhibitory concentration (IC50) in series [2] is 2560 nM; in the series with Plasmodium falciparum, 60 nM; in the series on L6 it was 68100 nM. For the same molecule, the selectivity ratio in series [3] is 26.6; in series [1] it was 1140. In the series on Plasmodium berghei [4], the Time came out at 4 days. The Activity in the series with Plasmodium berghei [5] stood at 17%.
`CN1CCN(C23CC(NC(=O)CN4CCCCC4)C(C(c4ccccc4)C2)C(c2ccccc2)C3)CC1` (racemic): the IC50 in series [2] worked out at 94 nM; in the series with Plasmodium falciparum it was 350 nM; with L6 it was 22100 nM. In addition, the result in series [6] was inactive. Further, the selectivity ratio in series [3] amounted to 235; in series [1], 63.2.
For `CN1CCN(C23CC(NC(=O)CN4CCCC4)C(C(c4ccccc4)C2)C(c2ccccc2)C3)CC1` (racemic), the results for the IC50 (in series [2]; in the series on Plasmodium falciparum; in the series on L6) were 250 nM, 280 nM and 27800 nM, respectively. In addition, the selectivity ratio in series [3] turned out to be 111; in series [1], 99.3.
The corresponding values for `CN1CCN(C23CC(NC(=O)CCN4CCCC4)C(C(c4ccccc4)C2)C(c2ccccc2)C3)CC1` (racemic) are 3100 nM, 550 nM, 42200 nM, 13.6 and 76.7.
The molecule `c1ccc(C2CC3(N4CCCCC4)CC(NCCCN4CCCC4)C2C(c2ccccc2)C3)cc1` (racemic) gave an IC50 in series [2] of 2020 nM. Also, in series [3], the selectivity ratio amounted to 13.4.
With `CN1CCN(C23CC(NCCCN4CCCC4)C(C(c4ccccc4)C2)C(c2ccccc2)C3)CC1` (racemic), the figures for the IC50 (in series [2]; in the series with Plasmodium falciparum; with L6) were 1610 nM, 670 nM and 22600 nM, respectively. The selectivity ratio in series [3] came out at 14.1; in series [1], 33.8.
The like results for `CCN(CC)C(=O)CNC1CC2(N3CCN(C)CC3)CC(c3ccccc3)C1C(c1ccccc1)C2` (racemic) were, in that order, 500 nM, 1160 nM, 37900 nM, 75.9 and 32.7.
The corresponding values for `CN1CCN(C23CC(NCCC(=O)N4CCCC4)C(C(c4ccccc4)C2)C(c2ccccc2)C3)CC1` (racemic) are 500 nM, 590 nM, 21400 nM, 42.9 and 36.4.
In the case of `CN1CCN(C23CCN(CCCN4CCCCC4)C(C(c4ccccc4)C2)C(c2ccccc2)C3)CC1` (racemic), the IC50 in series [2] amounted to 2540 nM; with Plasmodium falciparum it was 50 nM; with L6, 28900 nM. Further, the selectivity ratio was 11.4 in series [3] and 577 in series [1]. Further, the Time in the series with Plasmodium berghei [4] stood at 4 days. Also, the Activity in the series with Plasmodium berghei [5] was 11%.
Turning to `c1ccc(C2CC3(N4CCCCC4)CCN(CCCN4CCCCC4)C2C(c2ccccc2)C3)cc1` (racemic), in series [3], the selectivity ratio worked out at 7.5.
